We go through three molecules from ChEMBL document CHEMBL1158680, “Chemical constituents and biological activities of the fruit of Zanthoxylum integrifoliolum” (1999).

Set-up in all cases: scale not given: the % may be the effect or the level left
Experiment [1] has as its system Aorta. Nature of the experiment: Vasorelaxation activity in rat aorta assessed as inhibition of norepinephrine-induced phasic contraction at 1 ug/ml preincubated for 15 mins relative to control. The format is functional. A digest of the protocol: (§1)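 Rat aorta was preincubated with test sample or 0.1% DMSO vehicle at 37 °C for 15 min. Contraction was then evoked with high K+ (80 mM) or norepinephrine (3 μM). Response is expressed as percent of control contraction, mean ± SEM, n = 3.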

The subject of experiment [2] is Aorta. The experiment can be described thus: Vasorelaxation activity in rat aorta assessed as inhibition of norepinephrine-induced tonic contraction at 1 ug/ml preincubated for 15 mins relative to control. The format is functional. A digest of the protocol: as §1
Experiment [3] relates to Aorta. Nature of the experiment: Vasorelaxation activity in rat aorta assessed as inhibition of norepinephrine-induced phasic contraction at 12.5 ug/ml preincubated for 15 mins relative to control. The format is functional. A digest of the protocol:
as §1

Experiment [4] deals with Aorta. Nature of the experiment: Vasorelaxation activity in rat aorta assessed as inhibition of K+-induced contraction at 12.5 ug/ml preincubated for 15 mins relative to control. The format is functional. In a few lines:
as §1

A short description of experiment [5]: Antiplatelet activity against rabbit platelets assessed as inhibition of PAF-induced platelet aggregation at 25 ug/ml preincubated for 3 mins by turbidimetric method. Type of experiment: functional, Oryctolagus cuniculus. A digest of the protocol: (§2)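 Washed rabbit platelets were preincubated with test sample or 0.5% DMSO vehicle for 3 min at 37 °C. Inducers were thrombin 0.1 U/mL, arachidonic acid 100 μM, collagen 10 μg/mL or PAF 2 nM. Turbidimetric read-out took platelet suspension absorbance as 0% and platelet-free Tyrode's as 100% aggregation, measured at 6 min. Results are mean ± SEM with n per entry.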

Experiment [6] can be described thus: Antiplatelet activity against rabbit platelets assessed as inhibition of thrombin-induced platelet aggregation at 25 ug/ml preincubated for 3 mins by turbidimetric method. Type of experiment: functional, Oryctolagus cuniculus. A digest of the protocol:
as §2

For experiment [7], the system named is Aorta. The experiment can be described thus: Vasorelaxation activity in rat aorta assessed as inhibition of norepinephrine-induced tonic contraction at 12.5 ug/ml preincubated for 15 mins relative to control. The format is functional. In a few lines: as §1
Experiment [8] can be described thus: Antiplatelet activity against rabbit platelets assessed as inhibition of arachidonic acid-induced platelet aggregation at 25 ug/ml preincubated for 3 mins by turbidimetric method. The format is functional, Oryctolagus cuniculus. A digest of the protocol: as §2
Experiment [9] is described as follows: Antiplatelet activity against rabbit platelets assessed as inhibition of collagen-induced platelet aggregation at 25 ug/ml preincubated for 3 mins by turbidimetric method. The format is functional, Oryctolagus cuniculus. A digest of the protocol: as §2
Experiment [10] deals with Aorta. Nature of the experiment: Vasorelaxation activity in rat aorta assessed as inhibition of K+-induced contraction at 3.8 ug/ml preincubated for 15 mins relative to control. Type of experiment: functional. In a few lines:
as §1

Experiment [11] in a line: Antiplatelet activity against rabbit platelets assessed as inhibition of arachidonic acid-induced platelet aggregation at 20 ug/ml preincubated for 3 mins by turbidimetric method. The format is functional, Oryctolagus cuniculus. A digest of the protocol:
as §2

Experiment [12] in a line: Antiplatelet activity against rabbit platelets assessed as inhibition of thrombin-induced platelet aggregation at 100 ug/ml preincubated for 3 mins by turbidimetric method. Type of experiment: functional, Oryctolagus cuniculus. A digest of the protocol: as §2
Experiment [13] in a line: Antiplatelet activity against rabbit platelets assessed as inhibition of PAF-induced platelet aggregation at 10 ug/ml preincubated for 3 mins by turbidimetric method. The format is functional, Oryctolagus cuniculus. In a few lines:
as §2

A short description of experiment [14]: Antiplatelet activity against rabbit platelets assessed as inhibition of PAF-induced platelet aggregation at 100 ug/ml preincubated for 3 mins by turbidimetric method. The format is functional, Oryctolagus cuniculus. In a few lines:
as §2

Experiment [15] in a line: Antiplatelet activity against rabbit platelets assessed as inhibition of arachidonic acid-induced platelet aggregation at 100 ug/ml preincubated for 3 mins by turbidimetric method. The format is functional, Oryctolagus cuniculus. In a few lines:
as §2

Experiment [16] concerns Aorta. Nature of the experiment: Vasorelaxation activity in rat aorta assessed as inhibition of K+-induced contraction at 15 ug/ml preincubated for 15 mins relative to control. The format is functional. A digest of the protocol: as §1
The nature of experiment [17]: Antiplatelet activity against rabbit platelets assessed as inhibition of PAF-induced platelet aggregation at 20 ug/ml preincubated for 3 mins by turbidimetric method. Type of experiment: functional, Oryctolagus cuniculus. In a few lines:
as §2

The test system of experiment [18] is Aorta. The experiment can be described thus: Vasorelaxation activity in rat aorta assessed as inhibition of norepinephrine-induced tonic contraction at 50 ug/ml preincubated for 15 mins relative to control. The format is functional. In a few lines:
as §1

Experiment [19] in a line: Antiplatelet activity against rabbit platelets assessed as inhibition of arachidonic acid-induced platelet aggregation at 10 ug/ml preincubated for 3 mins by turbidimetric method. The format is functional, Oryctolagus cuniculus. A digest of the protocol: as §2
The subject of experiment [20] is Aorta. Nature of the experiment: Vasorelaxation activity in rat aorta assessed as inhibition of K+-induced contraction at 50 ug/ml preincubated for 15 mins relative to control. Type of experiment: functional. A digest of the protocol: as §1
Experiment [21] is described as follows: Antiplatelet activity against rabbit platelets assessed as inhibition of collagen-induced platelet aggregation at 10 ug/ml preincubated for 3 mins by turbidimetric method. Type of experiment: functional, Oryctolagus cuniculus. In a few lines:
as §2

The subject of experiment [22] is Aorta. Nature of the experiment: Vasorelaxation activity in rat aorta assessed as inhibition of norepinephrine-induced phasic contraction at 50 ug/ml preincubated for 15 mins relative to control. Type of experiment: functional. In a few lines:
as §1

Experiment [23] can be described thus: Antiplatelet activity against rabbit platelets assessed as inhibition of collagen-induced platelet aggregation at 100 ug/ml preincubated for 3 mins by turbidimetric method. Type of experiment: functional, Oryctolagus cuniculus. In a few lines: as §2
Experiment [24] in a line: Antiplatelet activity against rabbit platelets assessed as inhibition of thrombin-induced platelet aggregation at 50 ug/ml preincubated for 3 mins by turbidimetric method. Type of experiment: functional, Oryctolagus cuniculus. In a few lines: as §2
Experiment [25] is described as follows: Antiplatelet activity against rabbit platelets assessed as inhibition of PAF-induced platelet aggregation at 50 ug/ml preincubated for 3 mins by turbidimetric method. Type of experiment: functional, Oryctolagus cuniculus. In a few lines:
as §2

Experiment [26] can be described thus: Antiplatelet activity against rabbit platelets assessed as inhibition of thrombin-induced platelet aggregation at 20 ug/ml preincubated for 3 mins by turbidimetric method. The format is functional, Oryctolagus cuniculus. In a few lines: as §2
Experiment [27] can be described thus: Antiplatelet activity against rabbit platelets assessed as inhibition of thrombin-induced platelet aggregation at 10 ug/ml preincubated for 3 mins by turbidimetric method. Type of experiment: functional, Oryctolagus cuniculus. In a few lines:
as §2

Experiment [28] is described as follows: Antiplatelet activity against rabbit platelets assessed as inhibition of collagen-induced platelet aggregation at 20 ug/ml preincubated for 3 mins by turbidimetric method. Type of experiment: functional, Oryctolagus cuniculus. A digest of the protocol: as §2

Regarding `COc1cc2nc(N3CCN(C(=O)c4ccco4)CC3)nc(N)c2cc1OC` [PRAZOSIN], the Activity in the experiment with Aorta [1] and in the experiment on Aorta [2] was 0% each time.
Turning to `COc1cccc2c1c1ccnc3ccc(=O)n2c31`, the Activity with Aorta [3] is 88.4%; with Aorta [4], 57.9%; in [5], 84.8%; in experiment [6], 90.3%; in the experiment with Aorta [7], 78.9%; in experiment [8] it was 80.4%. The Activity in experiment [9] came to 76.3%; in the experiment on Aorta [10] it was 74.5%.
On to `CCC(=O)CC/C=C\CC/C=C/C=C/C(=O)NCC(C)C` [LANYUAMIDE II], for which the Activity in experiment [11] came out at 0%; in experiment [12], 0%; in [13] it was 77.8%; in experiment [14], 0%; in experiment [15], 0%; in the experiment with Aorta [16], 72.5%. Also, the Activity was determined as 70.5% in experiment [17]; 78.5% in the experiment with Aorta [18]; 44.2% in experiment [19]; 36.1% in the experiment on Aorta [20]; 10.5% in experiment [21]; 83.8% in the experiment with Aorta [22]. The Activity in [23] turned out to be 0%; in experiment [24], 35.9%; in experiment [25], 0%; in experiment [26], 75.2%; in experiment [27] it was 77.6%; in experiment [28], 0%.
